Legend:
[1] = system: Mus musculus; assay: Antinociceptive activity determined in mouse tail flick assay 30 min after sc injection (peak effect); type: functional; conditions: 0.5 h
Method in brief: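 Male Swiss mice (20-25 g), tail flick nociceptive threshold, cutoff 8 s. Drug given sc; read 30 min after injection. ED50 with confidence limits by Litchfield and Wilcoxon method.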

[2] = biological target: Delta-type opioid receptor (Rattus norvegicus) (UniProt P33533); assay: Binding affinity for rat delta opioid receptor was evaluated by displacing [3H]- diprenorphine
Delta-type opioid receptor (Rattus norvegicus), sequence (P33533 whole entry): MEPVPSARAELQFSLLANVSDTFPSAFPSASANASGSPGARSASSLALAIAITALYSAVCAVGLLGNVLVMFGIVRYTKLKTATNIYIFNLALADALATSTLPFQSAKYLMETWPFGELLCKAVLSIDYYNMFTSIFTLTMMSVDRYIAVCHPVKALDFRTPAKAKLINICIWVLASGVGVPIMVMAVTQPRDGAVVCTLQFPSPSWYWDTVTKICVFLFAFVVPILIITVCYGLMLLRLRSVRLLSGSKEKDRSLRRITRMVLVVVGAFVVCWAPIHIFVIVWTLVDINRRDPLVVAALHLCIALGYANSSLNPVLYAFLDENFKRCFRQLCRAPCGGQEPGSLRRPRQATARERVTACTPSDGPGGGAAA

[3] = biological target: Mu-type opioid receptor (Rattus norvegicus, UniProt P33535); assay: Binding affinity for mu opioid receptor was evaluated by displacing [3H]- diprenorphine
Mu-type opioid receptor, sequence (P33535 whole entry): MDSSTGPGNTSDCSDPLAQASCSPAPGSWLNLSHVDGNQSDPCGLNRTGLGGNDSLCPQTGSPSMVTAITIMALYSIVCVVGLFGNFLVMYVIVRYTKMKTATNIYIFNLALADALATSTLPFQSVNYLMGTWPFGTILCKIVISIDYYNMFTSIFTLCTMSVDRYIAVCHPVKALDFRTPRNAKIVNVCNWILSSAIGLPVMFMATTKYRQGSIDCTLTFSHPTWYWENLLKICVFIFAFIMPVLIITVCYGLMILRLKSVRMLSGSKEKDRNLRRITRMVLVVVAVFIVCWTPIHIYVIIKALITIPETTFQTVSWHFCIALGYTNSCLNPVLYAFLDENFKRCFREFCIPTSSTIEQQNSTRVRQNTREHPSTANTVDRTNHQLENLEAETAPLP
Method in brief: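 Rat brain minus cerebellum, homogenised in Tris-HCl pH 7.4, spun 40000g 30 min, membranes resuspended at 0.5 mg/mL protein in 50 mM Tris-HCl pH 7.6. Competition against [3H]diprenorphine; nonspecific binding defined with DAGO (100 nM). Ki via Cheng-Prusoff; triplicate curves, n = 5.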

[4] = biological target: T1, Kappa-type opioid receptor (Cavia porcellus, UniProt P41144); assay: Binding affinity for kappa opioid receptor was evaluated by displacing [3H]- diprenorphine
T1 sequence (P41144 whole entry): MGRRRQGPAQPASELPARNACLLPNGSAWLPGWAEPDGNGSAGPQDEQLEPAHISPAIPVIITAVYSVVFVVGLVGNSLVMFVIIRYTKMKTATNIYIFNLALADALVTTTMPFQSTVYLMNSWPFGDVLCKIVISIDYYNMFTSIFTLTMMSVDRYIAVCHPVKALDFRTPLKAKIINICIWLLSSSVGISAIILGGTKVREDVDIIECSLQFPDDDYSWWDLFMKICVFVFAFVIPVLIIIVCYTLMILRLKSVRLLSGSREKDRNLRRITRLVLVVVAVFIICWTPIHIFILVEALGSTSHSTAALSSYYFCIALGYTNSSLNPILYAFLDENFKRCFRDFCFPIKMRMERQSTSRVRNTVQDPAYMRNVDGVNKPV

[5] = biological target: T1, Kappa-type opioid receptor
[6] = biological target: T1, Kappa-type opioid receptor; remark: listed apart in the source

## CN1CC[C@]23c4c5ccc(O)c4O[C@H]2[C@@H](O)C=C[C@H]3[C@H]1C5 [MORPHINE]
[1]
  ED50: 4.99 mg/kg
[2]
  Binding affinity: 1.22 µM

## CCC12CCN(CC3CC3)C(C(=O)c3ccc(O)cc31)C2C (stereo not given)
[3]
  Ki: 690 nM

## CCCCOC(=O)[C@]1(c2ccccc2)CC1CN1CC[C@@]2(C)c3cc(O)ccc3C[C@@H]1[C@@H]2C (stereo not given in full)
[3]
  Ki: > 25000 nM
[4]
  Ki: > 25000 nM
[2]
  Binding affinity: > 25 µM

## CCOC(=O)[C@]1(c2ccccc2)CC1CN1CC[C@@]2(C)c3cc(O)ccc3C[C@@H]1[C@@H]2C (stereo not given in full)
[3]
  Ki: > 25000 nM
[4]
  Ki: 4430 nM
[2]
  Binding affinity: > 25 µM

## CC1[C@H]2Cc3ccc(O)cc3[C@]1(C)CCN2CCCc1ccccc1 (stereo not given in full)
[3]
  Ki: 825 nM
[4]
  Ki: 1120 nM

## COC(=O)[C@]1(c2ccccc2)C[C@@H]1CN1CC[C@@]2(C)c3cc(O)ccc3C[C@@H]1[C@@H]2C
[3]
  Ki: > 25000 nM
[1]
  ED50: 4.52 mg/kg
[4]
  Ki: 866 nM
[2]
  Binding affinity: > 25 µM
[5]
  Ki: 833 nM
[6]
  Ki: 2620 nM

## COC(=O)[C@@]1(c2ccccc2)C[C@@H]1CN1CC[C@@]2(C)c3cc(O)ccc3C[C@@H]1[C@@H]2C
[3]
  Ki: > 25000 nM
[4]
  Ki: 2640 nM
[2]
  Binding affinity: > 25 µM

## CCCOC(=O)[C@]1(c2ccccc2)CC1CN1CC[C@@]2(C)c3cc(O)ccc3C[C@@H]1[C@@H]2C (stereo not given in full)
[3]
  Ki: > 25000 nM
[4]
  Ki: 6430 nM
[2]
  Binding affinity: > 25 µM

## COC(=O)[C@]1(c2ccccc2)C[C@H]1CN1CC[C@@]2(C)c3cc(O)ccc3C[C@@H]1[C@@H]2C
[3]
  Ki: > 25000 nM
[4]
  Ki: 240 nM
[2]
  Binding affinity: > 25 µM
[5]
  Ki: 224 nM
[6]
  Ki: 926 nM

## C[C@H]1[C@H]2Cc3ccc(O)cc3[C@]1(C)CCN2CC1C[C@]1(C(=O)O)c1ccccc1 (stereo not given in full)
[3]
  Ki: > 25000 nM
[4]
  Ki: > 25000 nM
